Residue numbers refer to the chain shown, from its start.
Experiments:
[1] = biological target: T1, Oleandomycin glycosyltransferase (Streptomyces antibioticus) (UniProt Q53685); assay: Activity of Streptomyces antibioticus wild-type OleD assessed as conversion rate of compound to produce glucoside 3 using NDP sugar donor UDP-6-thio-glucose after 3 hrs by HPLC
T1 sequence (whole entry): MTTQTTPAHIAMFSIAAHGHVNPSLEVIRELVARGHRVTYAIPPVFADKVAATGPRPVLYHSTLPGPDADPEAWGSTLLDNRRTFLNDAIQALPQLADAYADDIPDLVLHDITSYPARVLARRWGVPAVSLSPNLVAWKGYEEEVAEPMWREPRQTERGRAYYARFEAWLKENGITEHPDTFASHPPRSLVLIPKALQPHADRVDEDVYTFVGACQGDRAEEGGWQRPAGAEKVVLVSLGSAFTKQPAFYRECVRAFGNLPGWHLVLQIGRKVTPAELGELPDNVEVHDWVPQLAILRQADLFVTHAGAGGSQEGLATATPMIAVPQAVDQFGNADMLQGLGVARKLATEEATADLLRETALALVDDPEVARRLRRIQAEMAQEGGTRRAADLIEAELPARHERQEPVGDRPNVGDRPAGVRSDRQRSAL
Summary of the method: (§1)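 End-point donor-specificity assay with purified OleD enzyme. Percentage conversion was read after 3 h. Quenched reactions were run by reverse-phase C18 HPLC with a 10–90% CH3CN gradient in 0.1% formic acid/H2O over 20 min at 1 ml min–1, with detection at 254 nm. Products were identified by LC-MS, by comparison to standards where available, and by fluorescence.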

[2] = tested on: T2, Oleandomycin glycosyltransferase (Streptomyces antibioticus), Q53685 [P67T,S132F,A242V]; assay: Activity of Streptomyces antibioticus OleD P67T/S132F/A242V mutant assessed as conversion rate of compound to produce glucoside 3 using NDP sugar UDP-6-deoxy-glucose after 3 hrs by HPLC; summary of the method: as §1
T2 sequence (whole entry): T1 sequence (whole entry) with P67T, S132F, A242V

[3] = tested on: T2, Oleandomycin glycosyltransferase (Streptomyces antibioticus), Q53685 [P67T,S132F,A242V]; assay: Activity of Streptomyces antibioticus OleD P67T/S132F/A242V mutant assessed as conversion rate of compound to produce glucoside 3 using NDP sugar donor UDP-6-thio-glucose after 3 hrs by HPLC; summary of the method: as §1
[4] = tested on: T2, Oleandomycin glycosyltransferase (Streptomyces antibioticus), Q53685 [P67T,S132F,A242V]; assay: Activity of Streptomyces antibioticus OleD P67T/S132F/A242V mutant assessed as conversion rate of compound to produce glucoside 3 using NDP sugar donor-UDP-4,6-dideoxyglucose after 3 hrs by HPLC; summary of the method: as §1
[5] = tested on: T3, Oleandomycin glycosyltransferase (Streptomyces antibioticus), Q53685 [P67T]; assay: Activity of Streptomyces antibioticus OleD P67T mutant assessed as conversion rate of compound to produce glucoside 3 using NDP sugar donor UDP-glucose after 3 hrs by HPLC; summary of the method: as §1
T3 sequence (whole entry): T1 sequence (whole entry) with P67T

[6] = tested on: T3, Oleandomycin glycosyltransferase (Streptomyces antibioticus), Q53685 [P67T]; assay: Activity of Streptomyces antibioticus OleD P67T mutant assessed as conversion rate of compound to produce glucoside 3 using NDP sugar donor UDP-6-azido-glucose after 3 hrs by HPLC; summary of the method: as §1
[7] = tested on: T4, Oleandomycin glycosyltransferase (Streptomyces antibioticus), Q53685 [S132F]; assay: Activity of Streptomyces antibioticus OleD S132F mutant assessed as conversion rate of compound to produce glucoside 3 using NDP sugar donor UDP-6-deoxy-glucose after 3 hrs by HPLC; summary of the method: as §1
T4 sequence (whole entry): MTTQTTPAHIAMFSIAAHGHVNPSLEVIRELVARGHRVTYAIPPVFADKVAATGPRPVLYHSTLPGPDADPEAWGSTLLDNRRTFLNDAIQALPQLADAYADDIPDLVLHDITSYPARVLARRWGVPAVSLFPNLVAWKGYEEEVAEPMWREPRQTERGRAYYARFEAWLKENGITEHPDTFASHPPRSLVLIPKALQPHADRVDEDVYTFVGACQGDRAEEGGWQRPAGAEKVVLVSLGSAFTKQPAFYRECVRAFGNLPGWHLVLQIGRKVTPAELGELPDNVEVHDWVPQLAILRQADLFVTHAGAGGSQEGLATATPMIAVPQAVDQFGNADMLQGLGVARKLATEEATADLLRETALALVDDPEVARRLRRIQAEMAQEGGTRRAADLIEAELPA

[8] = tested on: T4, Oleandomycin glycosyltransferase (Streptomyces antibioticus), Q53685 [S132F]; assay: Activity of Streptomyces antibioticus OleD S132F mutant assessed as conversion rate of compound to produce glucoside 3 using NDP sugar donor UDP-xylose after 3 hrs by HPLC; summary of the method: as §1
[9] = tested on: T4, Oleandomycin glycosyltransferase (Streptomyces antibioticus), Q53685 [S132F]; assay: Activity of Streptomyces antibioticus OleD S132F mutant assessed as conversion rate of compound to produce glucoside 3 using NDP sugar donor UDP-6-azido-glucose after 3 hrs by HPLC; summary of the method: as §1

Cc1cc(=O)oc2cc(O)ccc12
Activity [1]: 1% | Activity [2]: 85% | Activity [3]: 47% | Activity [4]: 45% | Activity [5]: 51% | Activity [6]: 2% | Activity [7]: 10% | Activity [8]: 1.5% | Activity [9]: 1%
